Bounds are passed on as bounds.

From ChEMBL document CHEMBL1157543, “Synthesis and biological evaluation of polysulfated oligosaccharide glycosides as inhibitors of angiogenesis and tumor growth” (J Med Chem, 2010) come the findings set out here.

One data set concerns the target T1, Heparanase (Homo sapiens, UniProt Q9Y251).
T1 sequence (Q9Y251 whole entry): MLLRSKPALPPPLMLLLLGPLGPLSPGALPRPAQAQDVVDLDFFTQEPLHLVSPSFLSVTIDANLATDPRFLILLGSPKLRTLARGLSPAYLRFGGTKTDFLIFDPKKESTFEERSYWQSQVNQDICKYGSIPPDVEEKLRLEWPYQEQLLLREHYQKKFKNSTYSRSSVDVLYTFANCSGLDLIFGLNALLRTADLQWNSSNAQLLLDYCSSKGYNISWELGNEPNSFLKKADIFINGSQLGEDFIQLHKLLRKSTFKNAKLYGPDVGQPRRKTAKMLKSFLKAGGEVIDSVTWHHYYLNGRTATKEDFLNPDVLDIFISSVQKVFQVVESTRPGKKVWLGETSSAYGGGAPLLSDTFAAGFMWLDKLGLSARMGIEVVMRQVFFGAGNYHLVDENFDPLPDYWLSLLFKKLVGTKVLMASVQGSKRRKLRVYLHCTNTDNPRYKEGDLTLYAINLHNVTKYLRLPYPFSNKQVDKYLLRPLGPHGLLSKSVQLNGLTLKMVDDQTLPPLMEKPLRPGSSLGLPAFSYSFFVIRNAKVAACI
Nature of the data set: Inhibition of human recombinant heparanase. In outline:
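Recombinant human heparanase assayed by ultrafiltration with 3H-labelled heparan sulfate as substrate (Km = 1.64 μM). Ki values with standard error were derived from inhibition response curves.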

Data set [1] addresses Fibroblast growth factor 1 (Homo sapiens, UniProt P05230). Nature of the data set: Binding affinity to FGF1 by surface plasmon-based solution affinity assay. In outline:
(§1)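 Surface plasmon resonance solution affinity assay on heparin-coated CM4 chips. Buffer: HBS-EP (10 mM HEPES pH 7.4, 150 mM NaCl, 3.0 mM EDTA, 0.005% polysorbate 20). Kd is the mean of at least duplicate measurements ± SD.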
In general terms: Surface plasmon resonance follows binding to a sensor surface in real time, without labels.

Data set [2] has as its target Fibroblast growth factor 2 (Homo sapiens, UniProt P09038). Nature of the data set: Binding affinity to FGF2 by surface plasmon-based solution affinity assay. Summed up: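 Surface plasmon resonance solution affinity assay on heparin-coated CM4 chips. FGF-2 binding run in HBS-EP containing 300 mM NaCl. Kd is the mean of at least duplicate measurements ± SD.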
The target of data set [3] is T2, Vascular endothelial growth factor A, long form (Homo sapiens, UniProt P15692).
T2 sequence (P15692 whole entry): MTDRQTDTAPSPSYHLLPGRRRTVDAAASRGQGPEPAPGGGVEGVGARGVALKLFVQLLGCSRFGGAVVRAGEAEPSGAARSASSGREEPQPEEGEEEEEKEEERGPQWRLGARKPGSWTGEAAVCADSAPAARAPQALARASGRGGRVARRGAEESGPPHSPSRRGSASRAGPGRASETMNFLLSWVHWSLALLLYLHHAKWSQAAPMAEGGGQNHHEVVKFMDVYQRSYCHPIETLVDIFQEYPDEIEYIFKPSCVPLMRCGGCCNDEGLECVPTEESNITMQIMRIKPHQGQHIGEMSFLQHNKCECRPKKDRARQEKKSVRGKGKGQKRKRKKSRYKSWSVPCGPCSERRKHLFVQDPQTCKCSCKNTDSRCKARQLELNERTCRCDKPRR
Put plainly: Binding affinity to VEGF by surface plasmon-based solution affinity assay. In outline: as §1

The next data set deals with HUVEC. Nature of the data set: Cytotoxicity against HUVEC. The conditions noted are these: human. It is filed as cell-based.
The subject of data set [4] is Plasma. Put plainly: Anticoagulant activity in human plasma assessed as activated partial thromboplastin time. In kind it is functional. Summed up:
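Pooled normal human plasma spiked with compound in PBS at 0.1 mg/mL (methods give a 0–100 μg/mL range); APTT elevation measured. Normal range 26–36 s. Values are means of two determinations.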

Data set [5] deals with Plasma. Put plainly: Anticoagulant activity in human plasma by heptest. In kind it is functional. Summed up: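 Heptest clot assay. Plasma (centrifuged 1800g, 10 min, used within 30 min) incubated with compound 2 min at 37 °C. Factor Xa added, 2 min at 37 °C, then clotting started with Recalmix; read on a ball coagulometer. Normal range 13–20 s; means of two determinations.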

Chain of Fibroblast growth factor 1 (P05230 whole entry): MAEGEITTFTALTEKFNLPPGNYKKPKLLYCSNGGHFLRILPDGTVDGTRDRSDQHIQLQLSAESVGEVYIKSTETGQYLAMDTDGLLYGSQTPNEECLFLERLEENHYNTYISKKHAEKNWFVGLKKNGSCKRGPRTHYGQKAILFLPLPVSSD
Chain of Fibroblast growth factor 2 (P09038 143-288 limits assumed): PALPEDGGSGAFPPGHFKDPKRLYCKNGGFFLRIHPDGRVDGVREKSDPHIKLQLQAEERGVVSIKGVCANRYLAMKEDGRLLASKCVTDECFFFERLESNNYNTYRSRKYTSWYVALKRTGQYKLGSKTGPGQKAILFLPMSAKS

In general, Ki refers to the dissociation constant of the complex between target and ligand, obtained from inhibition or displacement. One may read the Kd as a measure of binding affinity in units of concentration. A low value points to tighter binding. By LC50 is commonly meant the concentration that kills 50% of the test population. For `O=S(=O)([O-])OC[C@H]1O[C@H](OCCCn2cc(-c3ccccc3)nn2)[C@@H](O[C@H]2O[C@H](COS(=O)(=O)[O-])[C@@H](OS(=O)(=O)[O-])[C@H](O[C@H]3O[C@H](COS(=O)(=O)[O-])[C@@H](OS(=O)(=O)[O-])[C@H](O[C@H]4O[C@H](COS(=O)(=O)[O-])[C@@H](OS(=O)(=O)[O-])[C@H](O[C@H]5O[C@H](COS(=O)(=O)[O-])[C@@H](OS(=O)(=O)[O-])[C@H](OS(=O)(=O)[O-])[C@@H]5OS(=O)(=O)[O-])[C@@H]4OS(=O)(=O)[O-])[C@@H]3OS(=O)(=O)[O-])[C@@H]2OS(=O)(=O)[O-])[C@@H](OS(=O)(=O)[O-])[C@@H]1OS(=O)(=O)[O-].[Na+].[Na+].[Na+].[Na+].[Na+].[Na+].[Na+].[Na+].[Na+].[Na+].[Na+].[Na+].[Na+].[Na+].[Na+].[Na+]`, the Ki at Heparanase was 350 nM. Besides, the results for the Kd in data set [1], in data set [2] and in data set [3] were 0.1 nM, 83 nM and 1.4 nM, respectively. For the same compound, the LC50 with HUVEC was over 100000 nM.

On to `O=S(=O)([O-])OC[C@H]1O[C@H](OCCCn2cc(-c3ccccc3)nn2)[C@@H](O[C@H]2O[C@H](COS(=O)(=O)[O-])[C@@H](OS(=O)(=O)[O-])[C@H](O[C@H]3O[C@H](COS(=O)(=O)[O-])[C@@H](OS(=O)(=O)[O-])[C@H](O[C@H]4O[C@H](COS(=O)(=O)[O-])[C@@H](OS(=O)(=O)[O-])[C@H](OS(=O)(=O)[O-])[C@@H]4OS(=O)(=O)[O-])[C@@H]3OS(=O)(=O)[O-])[C@@H]2OS(=O)(=O)[O-])[C@@H](OS(=O)(=O)[O-])[C@@H]1OS(=O)(=O)[O-].[Na+].[Na+].[Na+].[Na+].[Na+].[Na+].[Na+].[Na+].[Na+].[Na+].[Na+].[Na+].[Na+]`, for which the inhibition constant Ki on Heparanase was found to be 610 nM. Besides, the Kd in data set [1] stood at 0.36 nM; in data set [2] it was 550 nM; in data set [3], 25 nM. Also, in the data set with HUVEC, the LC50 was over 100000 nM.

With `O=S(=O)([O-])OC[C@H]1O[C@H](OCCCCCCCCn2cc(-c3cccc4ccccc34)nn2)[C@@H](O[C@H]2O[C@H](COS(=O)(=O)[O-])[C@@H](OS(=O)(=O)[O-])[C@H](O[C@H]3O[C@H](COS(=O)(=O)[O-])[C@@H](OS(=O)(=O)[O-])[C@H](O[C@H]4O[C@H](COS(=O)(=O)[O-])[C@@H](OS(=O)(=O)[O-])[C@H](OS(=O)(=O)[O-])[C@@H]4OS(=O)(=O)[O-])[C@@H]3OS(=O)(=O)[O-])[C@@H]2OS(=O)(=O)[O-])[C@@H](OS(=O)(=O)[O-])[C@@H]1OS(=O)(=O)[O-].[Na+].[Na+].[Na+].[Na+].[Na+].[Na+].[Na+].[Na+].[Na+].[Na+].[Na+].[Na+].[Na+]`, the Ki on Heparanase was 270 nM. For the same compound, the Kd came out at 0.19 nM in data set [1], 110 nM in data set [2] and 7.1 nM in data set [3]. The Time with Plasma [4] came out at 59.5 s. Moreover, in the data set on Plasma [5], the Activity is given as 28.8 s. Further, the LC50 in the data set with HUVEC is over 100000 nM.

For `O=S(=O)([O-])OC[C@H]1O[C@H](OCCCCCCCCCCCCn2cc(-c3cccc4ccccc34)nn2)[C@@H](O[C@H]2O[C@H](COS(=O)(=O)[O-])[C@@H](OS(=O)(=O)[O-])[C@H](O[C@H]3O[C@H](COS(=O)(=O)[O-])[C@@H](OS(=O)(=O)[O-])[C@H](O[C@H]4O[C@H](COS(=O)(=O)[O-])[C@@H](OS(=O)(=O)[O-])[C@H](O[C@H]5O[C@H](COS(=O)(=O)[O-])[C@@H](OS(=O)(=O)[O-])[C@H](OS(=O)(=O)[O-])[C@@H]5OS(=O)(=O)[O-])[C@@H]4OS(=O)(=O)[O-])[C@@H]3OS(=O)(=O)[O-])[C@@H]2OS(=O)(=O)[O-])[C@@H](OS(=O)(=O)[O-])[C@@H]1OS(=O)(=O)[O-].[Na+].[Na+].[Na+].[Na+].[Na+].[Na+].[Na+].[Na+].[Na+].[Na+].[Na+].[Na+].[Na+].[Na+].[Na+].[Na+]`, the Ki on Heparanase came to 270 nM. Besides, the Kd turned out to be 0.19 nM in data set [1], 73 nM in data set [2] and 0.79 nM in data set [3]. The compound also showed an LC50 in the data set on HUVEC of over 100000 nM.

Take `CN(C)c1cccc2c(S(=O)(=O)NCCCCCCCCO[C@H]3O[C@H](COS(=O)(=O)[O-])[C@@H](OS(=O)(=O)[O-])[C@H](OS(=O)(=O)[O-])[C@@H]3O[C@H]3O[C@H](COS(=O)(=O)[O-])[C@@H](OS(=O)(=O)[O-])[C@H](O[C@H]4O[C@H](COS(=O)(=O)[O-])[C@@H](OS(=O)(=O)[O-])[C@H](O[C@H]5O[C@H](COS(=O)(=O)[O-])[C@@H](OS(=O)(=O)[O-])[C@H](OS(=O)(=O)[O-])[C@@H]5OS(=O)(=O)[O-])[C@@H]4OS(=O)(=O)[O-])[C@@H]3OS(=O)(=O)[O-])cccc12.[Na+].[Na+].[Na+].[Na+].[Na+].[Na+].[Na+].[Na+].[Na+].[Na+].[Na+].[Na+].[Na+]`: the Ki at Heparanase was 330 nM. Also, the figures for the Kd in data set [1], in data set [2] and in data set [3] were 0.2 nM, 130 nM and 8.9 nM, respectively. In the data set with HUVEC, this compound had an LC50 of over 100000 nM.

Turning to `O=S(=O)([O-])OC[C@H]1O[C@H](OCCCCCCCCCCCCn2cc(-c3ccccc3)nn2)[C@@H](O[C@H]2O[C@H](COS(=O)(=O)[O-])[C@@H](OS(=O)(=O)[O-])[C@H](O[C@H]3O[C@H](COS(=O)(=O)[O-])[C@@H](OS(=O)(=O)[O-])[C@H](O[C@H]4O[C@H](COS(=O)(=O)[O-])[C@@H](OS(=O)(=O)[O-])[C@H](O[C@H]5O[C@H](COS(=O)(=O)[O-])[C@@H](OS(=O)(=O)[O-])[C@H](OS(=O)(=O)[O-])[C@@H]5OS(=O)(=O)[O-])[C@@H]4OS(=O)(=O)[O-])[C@@H]3OS(=O)(=O)[O-])[C@@H]2OS(=O)(=O)[O-])[C@@H](OS(=O)(=O)[O-])[C@@H]1OS(=O)(=O)[O-].[Na+].[Na+].[Na+].[Na+].[Na+].[Na+].[Na+].[Na+].[Na+].[Na+].[Na+].[Na+].[Na+].[Na+].[Na+].[Na+]`, on Heparanase, the Ki worked out at 270 nM. The Kd came to 2.3 nM in data set [1], 253 nM in data set [2] and 5.1 nM in data set [3]. The LC50 with HUVEC was over 100000 nM.

Regarding `CN(C)c1cccc2c(S(=O)(=O)NCCCO[C@H]3O[C@H](COS(=O)(=O)[O-])[C@@H](OS(=O)(=O)[O-])[C@H](OS(=O)(=O)[O-])[C@@H]3O[C@H]3O[C@H](COS(=O)(=O)[O-])[C@@H](OS(=O)(=O)[O-])[C@H](O[C@H]4O[C@H](COS(=O)(=O)[O-])[C@@H](OS(=O)(=O)[O-])[C@H](O[C@H]5O[C@H](COS(=O)(=O)[O-])[C@@H](OS(=O)(=O)[O-])[C@H](O[C@H]6O[C@H](COS(=O)(=O)[O-])[C@@H](OS(=O)(=O)[O-])[C@H](OS(=O)(=O)[O-])[C@@H]6OS(=O)(=O)[O-])[C@@H]5OS(=O)(=O)[O-])[C@@H]4OS(=O)(=O)[O-])[C@@H]3OS(=O)(=O)[O-])cccc12.[Na+].[Na+].[Na+].[Na+].[Na+].[Na+].[Na+].[Na+].[Na+].[Na+].[Na+].[Na+].[Na+].[Na+].[Na+].[Na+]`, the Ki at Heparanase was found to be 570 nM. The Kd in data set [1] turned out to be 0.79 nM; in data set [2], 86 nM; in data set [3] it was 12.2 nM. Further, the LC50 in the data set with HUVEC is over 100000 nM.
